Results collected from several papers.
Compare with care: the assays were run in different laboratories.

| SMILES | test | system | setting | solubility |
| --- | --- | --- | --- | --- |
| C#Cc1ccc2c(c1)C(c1ccccn1)=NCc1c(-c3cnco3)ncn1-2.Cl | – | water | 24 h, 25 °C | 5560 µg/mL |
| O=c1[nH]c2ccccc2n1CCCN1CCC(n2c(=O)[nH]c3cc(Cl)ccc32)CC1 | – | FaSSIF | 24 h, pH 7.4, 37 °C | 135 µg/mL |
| Clc1ccc(CSc2nnc(-c3ccccn3)n2Cc2ccco2)cc1Cl | – | aqueous buffer | pH 5 | < 0.1 µg/mL |
| CC[C@H](C)[C@H](NC(=O)[C@H](CO)NC(=O)[C@H](CCCNC(=N)N)NC(C)=O)C(=O)N[C@H]1CSSC[C@@H](C(=O)N[C@H](C(N)=O)[C@@H](C)O)NC(=O)[C@H](CCCNC(=N)N)NC(=O)[C@H](Cc2c[nH]cn2)NC(=O)[C@H](C)NC(=O)CNC(=O)[C@H](Cc2c[nH]c3ccccc23)NC(=O)[C@H](CC(=O)O)NC(=O)[C@H](CCC(N)=O)NC(=O)[C@H](Cc2ccc3ccccc3c2)NC(=O)[C@H](C(C)C)NC1=O | – | PBS | pH 7.4 | 2170 µg/mL |
| CCCCCCC#Cc1cncc(-c2nnc(SCc3cc([N+](=O)[O-])cc([N+](=O)[O-])c3)n2C)c1 | – | PBS | – | < 1.6 µM |
| CC(/C=C/[C@@H]1C[C@]2(CO2)CC(C)(C)O1)=C\C[C@H]1OC[C@@H](NC(=O)/C=C\[C@H](C)OC(=O)C(C)(C)C)CO1 | HPLC | PBS | – | > 10 µM |
| CCCSc1ccc2nc(NC(=O)OC)[nH]c2c1 | – | water | 24 h | < 1 µg/mL |
| CC[C@H](C)[C@H](NC(=O)[C@H](CO)NC(=O)[C@H](CCCNC(=N)N)NC(C)=O)C(=O)N[C@H]1CSSC[C@@H](C(=O)N[C@H](C(N)=O)[C@@H](C)O)NC(=O)[C@H](CCCNC(=N)N)NC(=O)[C@H](Cc2c[nH]cn2)NC(=O)[C@H](Cc2cccc3ccccc23)NC(=O)CNC(=O)[C@H](Cc2c[nH]c3ccccc23)NC(=O)[C@H](CC(=O)O)NC(=O)[C@H](CCC(N)=O)NC(=O)[C@H](Cc2cccc3ccccc23)NC(=O)[C@H](C(C)C)NC1=O | – | PBS | pH 7.4 | 200 µg/mL |
| COc1cc(C)c2[nH]cc(/C=N/NC(=N)NCCc3cccnc3)c2c1 | – | PBS | 2 h, pH 7.4 | 30.1 µM |
| CC[C@H](C)[C@H](NC(=O)[C@H](CCCNC(=N)N)NC(=O)[C@H](CCC(=O)O)NC(C)=O)C(=O)N[C@H]1CSSC[C@@H](C(=O)N[C@H](C(N)=O)[C@@H](C)O)NC(=O)[C@H](CCCNC(=N)N)NC(=O)[C@H](Cc2c[nH]cn2)NC(=O)[C@H](Cc2cccc3ccccc23)NC(=O)CNC(=O)[C@H](Cc2c[nH]c3ccccc23)NC(=O)[C@H](CC(=O)O)NC(=O)[C@H](CCC(N)=O)NC(=O)[C@H](Cc2cccc3ccccc23)NC(=O)[C@H](C(C)C)NC1=O | – | PBS | pH 7.4 | 160 µg/mL |
| COc1ccc(NC(=O)N2CCCCN3[C@H](CN(C)C)[C@H](c4ccc(C#Cc5ccccc5)cc4)[C@@H]3C2)cc1 | – | aqueous buffer | pH 1 | 155 µM |
| O=C(CCCN1CCC2(CC1)C(=O)NCN2c1ccccc1)N(CC1CCCCC1)c1ccccc1 | – | PBS | 24 h, pH 7.4, 37 °C | 626 µM |
| CC[C@H](C)[C@H](NC(=O)[C@H](CO)NC(=O)[C@H](CCCNC(=N)N)NC(C)=O)C(=O)N[C@H]1CSSC[C@@H](C(=O)N[C@H](C(N)=O)[C@@H](C)O)NC(=O)[C@H](CCCNC(=N)N)NC(=O)[C@H](Cc2cnc[nH]2)NC(=O)[C@H](C)NC(=O)CNC(=O)[C@H](Cc2c[nH]c3ccccc23)NC(=O)[C@H](CC(=O)O)NC(=O)[C@H](CCC(N)=O)NC(=O)[C@H](Cc2ccc(O)cc2)NC(=O)[C@H](C(C)C)NC1=O | – | PBS | pH 7.4 | 2840 µg/mL |
| O=C1C=C(N(Cc2ccc(Cl)nc2)CC(F)F)CO1 | – | water | pH 7 | 3000 µg/mL |
